Experimental data reported in ChEMBL document CHEMBL3120154, “2-[N-Alkyl(R-phenyl)-aminomethyl]-3-phenyl-7-trifluoromethylquinoxalines as anticancer agents inhibitors of folate enzymes” (Eur J Med Chem, 2014).

Tests used:
Format in all cases: functional
[1] = Cytotoxicity against human EKVX cells at 10^-5 M after 48 hrs by SRB assay; conditions: read-out: GI
Summary of the method: (§1)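 Run by NCI on its 60-line human tumor cell panel, after a three-cell-line prescreen. Cells were exposed to drug for 48 h over a 5-log range: 100, 10, 1, 0.1 and 0.01 micromolar. Growth was estimated by sulforhodamine B (SRB) protein staining. Percent growth inhibition (I%) was recorded at each concentration relative to untreated control cells.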

[2] = tested on: SN12C; assay: Cytotoxicity against human SN12C cells at 10^-5 M after 48 hrs by SRB assay; conditions: read-out: GI
[3] = tested on: BT-549; assay: Cytotoxicity against human BT549 cells at 10^-6 M after 48 hrs by SRB assay; conditions: BT-549, 48 h, read-out: GI; summary of the method: as §1
[4] = tested on: NCI/ADR-RES; assay: Cytotoxicity against human NCI/ADR-RES cells at 10^-8 M after 48 hrs by SRB assay; conditions: read-out: GI
[5] = tested on: COLO 205; assay: Cytotoxicity against human COLO205 cells at 10^-5 M after 48 hrs by SRB assay; conditions: COLO 205, 48 h, read-out: GI; summary of the method: as §1
[6] = tested on: OVCAR-3; assay: Cytotoxicity against human OVCAR3 cells at 10^-6 M after 48 hrs by SRB assay; conditions: OVCAR-3, 48 h, read-out: GI
Summary of the method: (§2)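 Run in the NCI 60-cell-line screen after a three-line prescreen. Cells got a 48 h drug exposure; viability/growth was estimated with the sulforhodamine B protein assay. Growth inhibition (I%) was recorded at 100, 10, 1, 0.1 and 0.01 micromolar. Percent growth is relative to untreated control cells, and negative values indicate cell kill.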

[7] = tested on: SK-MEL-28; assay: Cytotoxicity against human SK-MEL-28 cells at 10^-8 M after 48 hrs by SRB assay; conditions: SK-MEL-28, 48 h, read-out: GI
[8] = tested on: BT-549; assay: Cytotoxicity against human BT549 cells at 10^-5 M after 48 hrs by SRB assay; conditions: BT-549, 48 h, read-out: GI; summary of the method: as §1
[9] = tested on: UACC-62; assay: Cytotoxicity against human UACC62 cells at 10^-6 M after 48 hrs by SRB assay; conditions: UACC-62, 48 h, read-out: GI
[10] = tested on: HOP-92; assay: Cytotoxicity against human HOP92 cells at 10^-6 M after 48 hrs by SRB assay; conditions: HOP-92, 48 h, read-out: GI; summary of the method: as §1
[11] = tested on: SNB-75; assay: Cytotoxicity against human SNB75 cells at 10^-7 M after 48 hrs by SRB assay; conditions: SNB-75, 48 h, read-out: GI
[12] = tested on: 786-0; assay: Cytotoxicity against human 786-0 cells at 10^-5 M after 48 hrs by SRB assay; conditions: 786-0, 48 h, read-out: GI; summary of the method: as §1
[13] = tested on: IGROV-1; assay: Cytotoxicity against human IGROV1 cells at 10^-6 M after 48 hrs by SRB assay; conditions: IGROV-1, 48 h, read-out: GI; summary of the method: as §2
[14] = tested on: RPMI-8226; assay: Cytotoxicity against human RPMI8226 cells at 10^-6 M after 48 hrs by SRB assay; conditions: RPMI-8226, 48 h, read-out: GI
Summary of the method: (§3)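 Second-stage screen in the 60-cell-line human tumor panel at NCI, over a 5-log range (100, 10, 1, 0.1, 0.01 micromolar). Cells were exposed to drug for 48 h and growth was estimated with a sulforhodamine B protein stain. The value is percent growth inhibition at each concentration.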

[15] = tested on: KM12; assay: Cytotoxicity against human KM12 cells at 10^-6 M after 48 hrs by SRB assay; conditions: KM12, 48 h, read-out: GI; summary of the method: as §2
[16] = tested on: NCI-H226; assay: Cytotoxicity against human NCI-H226 cells at 10^-6 M after 48 hrs by SRB assay; conditions: NCI-H226, 48 h, read-out: GI; summary of the method: as §2
[17] = tested on: SK-MEL-28; assay: Cytotoxicity against human SK-MEL-28 cells at 10^-5 M after 48 hrs by SRB assay; conditions: SK-MEL-28, 48 h, read-out: GI; summary of the method: as §3
[18] = tested on: ACHN; assay: Cytotoxicity against human ACHN cells at 10^-8 M after 48 hrs by SRB assay; conditions: read-out: GI
[19] = tested on: MOLT-4; assay: Cytotoxicity against human MOLT4 cells at 10^-5 M after 48 hrs by SRB assay; conditions: MOLT-4, 48 h, read-out: GI; summary of the method: as §2
[20] = tested on: A498; assay: Cytotoxicity against human A498 cells at 10^-6 M after 48 hrs by SRB assay; conditions: A498, 48 h, read-out: GI; summary of the method: as §1
[21] = Cytotoxicity against human UACC257 cells at 10^-6 M after 48 hrs by SRB assay; conditions: UACC-257, 48 h, read-out: GI
[22] = tested on: SR; assay: Cytotoxicity against human SR cells at 10^-5 M after 48 hrs by SRB assay; conditions: read-out: GI
[23] = tested on: NCI-H322M; assay: Cytotoxicity against human NCI-H322M cells at 10^-5 M after 48 hrs by SRB assay; conditions: read-out: GI; summary of the method: as §2
[24] = tested on: NCI-H322M; assay: Cytotoxicity against human NCI-H322M cells at 10^-6 M after 48 hrs by SRB assay; conditions: read-out: GI; summary of the method: as §2
[25] = tested on: SF-539; assay: Cytotoxicity against human SF539 cells at 10^-6 M after 48 hrs by SRB assay; conditions: SF-539, 48 h, read-out: GI; summary of the method: as §3
[26] = tested on: T47D; assay: Cytotoxicity against human T47D cells at 10^-6 M after 48 hrs by SRB assay; conditions: read-out: GI
[27] = tested on: KM12; assay: Cytotoxicity against human KM12 cells at 10^-5 M after 48 hrs by SRB assay; conditions: KM12, 48 h, read-out: GI; summary of the method: as §2
[28] = Cytotoxicity against human OVCAR5 cells at 10^-6 M after 48 hrs by SRB assay; conditions: OVCAR-5, 48 h, read-out: GI; summary of the method: as §3
[29] = Cytotoxicity against human OVCAR4 cells at 10^-5 M after 48 hrs by SRB assay; conditions: OVCAR-4, 48 h, read-out: GI; summary of the method: as §3
[30] = tested on: U-251; assay: Cytotoxicity against human U251 cells at 10^-5 M after 48 hrs by SRB assay; conditions: U-251, 48 h, read-out: GI
[31] = tested on: MCF7; assay: Cytotoxicity against human MCF7 cells at 10^-5 M after 48 hrs by SRB assay; conditions: MCF7, 48 h, read-out: GI; summary of the method: as §2
[32] = tested on: M14; assay: Cytotoxicity against human M14 cells at 10^-5 M after 48 hrs by SRB assay; conditions: M14, 48 h, read-out: GI; summary of the method: as §2
[33] = tested on: PC-3; assay: Cytotoxicity against human PC3 cells at 10^-5 M after 48 hrs by SRB assay; conditions: PC-3, 48 h, read-out: GI; summary of the method: as §3
[34] = tested on: PC-3; assay: Cytotoxicity against human PC3 cells at 10^-6 M after 48 hrs by SRB assay; conditions: PC-3, 48 h, read-out: GI; summary of the method: as §3
[35] = tested on: SNB-19; assay: Cytotoxicity against human SNB19 cells at 10^-6 M after 48 hrs by SRB assay; conditions: SNB-19, 48 h, read-out: GI
[36] = tested on: HCT-15; assay: Cytotoxicity against human HCT15 cells at 10^-6 M after 48 hrs by SRB assay; conditions: HCT-15, 48 h, read-out: GI; summary of the method: as §1
[37] = tested on: HCT-15; assay: Cytotoxicity against human HCT15 cells at 10^-7 M after 48 hrs by SRB assay; conditions: HCT-15, 48 h, read-out: GI
[38] = tested on: CCRF-CEM; assay: Cytotoxicity against human CCRF-CEM cells at 10^-5 M after 48 hrs by SRB assay; conditions: read-out: GI; summary of the method: as §1
[39] = tested on: SK-MEL-5; assay: Cytotoxicity against human SK-MEL-5 cells at 10^-5 M after 48 hrs by SRB assay; conditions: SK-MEL-5, 48 h, read-out: GI; summary of the method: as §3

SMILES | inhibition of growth at 10 µM [1] [%] | inhibition of growth at 10 µM [2] [%] | inhibition of growth at 1 µM [3] [%] | inhibition of growth at 10 µM [5] [%] | inhibition of growth at 1 µM [6] [%] | inhibition of growth at 10 µM [8] [%] | inhibition of growth at 1 µM [9] [%] | inhibition of growth at 1 µM [10] [%] | inhibition of growth at 10 µM [12] [%] | inhibition of growth at 1 µM [13] [%] | inhibition of growth at 1 µM [14] [%] | inhibition of growth at 1 µM [15] [%] | inhibition of growth at 1 µM [16] [%] | inhibition of growth at 10 µM [17] [%] | inhibition of growth at 10 µM [19] [%] | inhibition of growth at 1 µM [20] [%] | inhibition of growth at 1 µM [21] [%] | inhibition of growth at 10 µM [23] [%] | inhibition of growth at 1 µM [24] [%] | inhibition of growth at 1 µM [25] [%] | also measured
CCN(Cc1nc2cc(C(F)(F)F)ccc2nc1-c1ccccc1)c1ccc(OC)c(OC)c1 | 23 | 21 | < 40 | < 40 | 25 | 33 | < 40 | < 40 | 15 | < 40 | < 40 | < 40 | 17 | < 40 | 44 | 26 | 104 | < 40 | < 40 | < 40 | inhibition of growth at 0.01 µM [4]: < 40%; inhibition of growth at 0.01 µM [7]: < 40%; inhibition of growth at 0.1 µM [11]: < 40%; inhibition of growth at 0.01 µM [18]: < 40%; inhibition of growth at 10 µM [22]: 56%; inhibition of growth at 1 µM [26]: < 40%; inhibition of growth at 10 µM [27]: < 40%; inhibition of growth at 1 µM [28]: < 40%; inhibition of growth at 10 µM [29]: < 40%; inhibition of growth at 10 µM [30]: 62%; inhibition of growth at 10 µM [31]: 25%; inhibition of growth at 10 µM [32]: 17%; inhibition of growth at 10 µM [33]: 56%; inhibition of growth at 1 µM [34]: 13%; inhibition of growth at 1 µM [35]: < 40%; inhibition of growth at 1 µM [36]: < 40%; inhibition of growth at 0.1 µM [37]: < 40%; inhibition of growth at 10 µM [38]: 70%; inhibition of growth at 10 µM [39]: 17%
C#CCN(Cc1nc2cc(C(F)(F)F)ccc2nc1-c1ccccc1)c1ccc(C)cc1 | < 40 | 80 | < 40 | 164 | 62 | < 40 | < 40 | < 40 | 70 | < 40 | < 40 | < 40 | < 40 | 71 | 88 | < 40 | < 40 | 62 | < 40 | < 40 | inhibition of growth at 1 µM [26]: 90%; inhibition of growth at 10 µM [27]: 137%; inhibition of growth at 1 µM [28]: < 40%; inhibition of growth at 10 µM [29]: 63%; inhibition of growth at 10 µM [30]: 85%; inhibition of growth at 10 µM [31]: 70%; inhibition of growth at 10 µM [32]: 95%; inhibition of growth at 10 µM [33]: < 40%; inhibition of growth at 1 µM [34]: < 40%; inhibition of growth at 1 µM [35]: 54%; inhibition of growth at 1 µM [36]: 63%; inhibition of growth at 10 µM [38]: < 40%; inhibition of growth at 10 µM [39]: 99%
